How the values were obtained:
[1] = test system: Human immunodeficiency virus 1; test: Selectivity ratio of IC50 for wild type HIV1 3B infected in human MT4 cells in presence of human serum albumin to IC50 for wild type HIV1 3B infected in human MT4 cells; format: functional
[2] = test system: Human immunodeficiency virus 1; test: Antiviral activity against wild type HIV1 3B infected in human MT4 cells assessed as cell viability by MTT assay in presence of human serum albumin; format: functional, organism-based; conditions: Human immunodeficiency virus 1, 3B
In short: (§1)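 HIV-1 replication in MT-4 cells read by MTT. Values are mean ± s.d. of three independent experiments. The protein-adjusted value is derived from the MT-4/MTT IC50 and the shift seen with human serum albumin. Detailed conditions are those of the earlier paper in the series.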

[3] = test system: Human immunodeficiency virus 1; test: Selectivity ratio of IC50 for RAL-resistant HIV1 harboring integrase Q148K mutant to IC50 for wild type HIV1 3B; format: functional
[4] = Cytotoxicity against human MT4 cells assessed as growth inhibition after 4 days by MTT assay; format: cell-based
In short: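 MT-4 cells; values given as mean ± s.d. of three independent experiments.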

[5] = test system: Human immunodeficiency virus 1; test: Antiviral activity against wild type HIV1 3B infected in human MT4 cells assessed as cell viability by MTT assay; format: functional, organism-based; conditions: Human immunodeficiency virus 1, 3B; in short: as §1
[6] = Ratio of plasma concentration in rat after 24 hrs to IC50 for wild type HIV1 3B infected in human MT4 cells in presence of human serum albumin; format: ADME, cell-based; conditions: mt4, 24 h
[7] = Oral bioavailability in rat at 5 mg/kg; format: ADME, organism-based; conditions: in vivo
[8] = Half life in rat at 1 mg/kg, iv and 5 mg/kg, po; format: ADME, organism-based; conditions: in vivo
[9] = (§2) Volume of distribution at steady state in rat at 1 mg/kg, iv and 5 mg/kg, po; format: ADME, organism-based; conditions: in vivo, read-out: Vdss
[10] = Total clearance in rat at 1 mg/kg, iv and 5 mg/kg, po; format: ADME, organism-based; conditions: in vivo
[11] = test system: Human immunodeficiency virus 1; test: Selectivity ratio of IC50 for RAL-resistant HIV1 harboring integrase Y143R mutant to IC50 for wild type HIV1 3B; format: functional
[12] = test system: Human immunodeficiency virus 1; test: Selectivity ratio of IC50 for RAL-resistant HIV1 harboring integrase N155H mutant to IC50 for wild type HIV1 3B; format: functional
[13] = test system: Rattus norvegicus; test: as §2; format: ADME, organism-based; conditions: in vivo

| Compound | Ratio IC50 [1] | IC50 [2] [nM] | Ratio IC50 [3] | CC50 at 96 h [4] [nM] | IC50 [5] [nM] | Ratio [6] | bioavailability [7] [%] | half-life [8] [h] | Vd [9] [L/kg] | clearance [10] [mL/min/kg] | Ratio IC50 [11] | Ratio IC50 [12] | Vdss [13] [L/kg] |
| --- | --- | --- | --- | --- | --- | --- | --- | --- | --- | --- | --- | --- | --- |
| O=C(NCc1ccc(F)cc1)c1cn2ccn(CCN3CCOCC3)c(=O)c2c(O)c1=O | 3 | 20 | >250 | 36000 | 6.6 |  |  |  |  |  |  |  |  |
| COCCN1C(=O)c2c(O)c(=O)c(C(=O)NCc3ccc(F)cc3)cn2CC1O (configuration not stated) | 3.7 | 14.1 | 2.1 | 83000 | 3.8 | 117 | 14 | 7.6 | 0.14 | 0.24 | 1.5 | 1.5 |  |
| O=C(NCc1ccc(F)cc1)c1cn2c(c(O)c1=O)C(=O)N1CCCN(Cc3nccs3)C1C2 (racemic) | 3.9 | 12.9 | 4.2 | 2800 | 3.3 |  |  |  |  |  |  |  |  |
| CS(=O)(=O)N1CCCN2C(=O)c3c(O)c(=O)c(C(=O)NCc4ccc(F)cc4)cn3CC21 (racemic) | 2.8 | 120 |  | > 220000 | 43 |  |  |  |  |  |  |  |  |
| COc1cc2c(cc1Cc1cccc(Cl)c1F)c(=O)c(C(=O)O)cn2[C@H](CO)C(C)C [ELVITEGRAVIR] |  |  | >1700 |  |  |  |  |  |  |  | 1.8 | 25 |  |
| CN(C)C(=O)Cn1ccn2cc(C(=O)NCc3ccc(F)cc3)c(=O)c(O)c2c1=O | 4.1 | 144 |  | > 200000 | 35 |  |  |  |  |  |  |  |  |
| O=C(NCc1ccc(F)cc1)c1cn2c(c(O)c1=O)C(=O)N1CCCCOC1C2 (racemic) | 7.6 | 22 | 2.2 | 26000 | 2.9 |  |  |  |  |  |  |  |  |
| O=C(NCc1ccc(F)cc1)c1cn2c(c(O)c1=O)C(=O)N(C1CCCCC1)CC2 | 4.4 | 29 | >250 | > 240000 | 6.5 |  |  |  |  |  |  |  |  |
| O=C(NCc1ccc(F)cc1)c1cn2c(c(O)c1=O)C(=O)N(CCOc1ccccc1)CC2 | 9.5 | 65 | 17 | 10000 | 6.8 |  |  |  |  |  |  |  |  |
| O=C(NCc1ccc(F)cc1)c1cn2ccn(CCOc3ccccc3)c(=O)c2c(O)c1=O | 11 | 48 | >250 | 2400 | 4.4 |  |  |  |  |  |  |  |  |
| O=C(NCc1ccc(F)cc1)c1cn2c(c(O)c1=O)C(=O)N(CCN1CCOCC1)CC2 | 1.6 | 34 |  | 160000 | 21 |  |  |  |  |  |  |  |  |
| COCCN1CCCN2C(=O)c3c(O)c(=O)c(C(=O)NCc4ccc(F)cc4)cn3CC12 (racemic) | 3.9 | 20.3 | 5.7 | 9800 | 5.2 |  |  |  |  |  |  |  |  |
| COC(=O)c1[nH]cc(C(=O)NCc2ccc(F)cc2)c(=O)c1O | 12 |  | 200 |  |  | 3.4 |  | 4.7 | 0.2 |  | 1.5 | 21 |  |
| CC(C)OCCN1CCn2cc(C(=O)NCc3ccc(F)cc3)c(=O)c(O)c2C1=O | 3.1 | 13 | 9.9 | 30000 | 4.2 |  |  |  |  |  |  |  |  |
| CN(C)C(=O)CN1CCn2cc(C(=O)NCc3ccc(F)cc3)c(=O)c(O)c2C1=O | 2.4 | 62 |  | > 200000 | 26 |  |  |  |  |  |  |  |  |
| CC(=O)N1CCCN2C(=O)c3c(O)c(=O)c(C(=O)NCc4ccc(F)cc4)cn3CC12 (racemic) | 2 | 58 |  | > 200000 | 29 |  |  |  |  |  |  |  |  |
| COCCN1CCn2cc(C(=O)NCc3ccc(F)cc3)c(=O)c(O)c2C1=O | 3.1 | 18 | 18 | 52000 | 5.9 | 27 | 41 | 3.4 | 0.12 | 0.51 | 1.5 | 1.5 |  |
| CN1CCCCN2C(=O)c3c(O)c(=O)c(C(=O)NCc4ccc(F)cc4)cn3CC12 (racemic) | 4.9 | 31.4 | 4.2 | > 200000 | 6.4 |  |  |  |  |  |  |  |  |
| O=C(NCc1ccc(F)cc1)c1cn2ccn(C3CCCCC3)c(=O)c2c(O)c1=O | 13 | 156 | >250 | > 200000 | 12 |  |  |  |  |  |  |  |  |
| O=C(NCc1ccc(F)cc1)c1cn2c(c(O)c1=O)C(=O)N1CCCOC1C2 (racemic) | 7.9 | 26.9 | 2.8 | 18000 | 3.4 | 685 |  | 17 | 0.13 | 0.1 | 1.6 | 1.6 |  |
| CC(C)CN1CCCCN2C(=O)c3c(O)c(=O)c(C(=O)NCc4ccc(F)cc4)cn3CC12 (racemic) | 17 | 91.8 | 3.2 | 13000 | 5.4 |  |  |  |  |  |  |  |  |
| COCCn1ccn2cc(C(=O)NCc3ccc(F)cc3)c(=O)c(O)c2c1=O | 17 | 27 | 35 | > 200000 | 1.6 | 2600 | 40 | 11 |  | 0.02 | 1.6 | 3.7 | 0.015 |
| CC(C)N1CCN2C(=O)c3c(O)c(=O)c(C(=O)NCc4ccc(F)cc4)cn3CC21 (racemic) | 3.4 | 7.8 | 39 | 8000 | 2.3 |  |  |  |  |  |  |  |  |
| O=C(NCc1ccc(F)cc1)c1cn2c(c(O)c1=O)C(=O)N1CCOC1C2 (racemic) | 52 | 140 | 19 | 72000 | 2.7 |  |  |  |  |  |  |  |  |
| CC(C)OCCn1ccn2cc(C(=O)NCc3ccc(F)cc3)c(=O)c(O)c2c1=O | 4.4 | 19 | 39 | 49000 | 4.3 |  |  |  |  |  |  |  |  |
| CN1CCCN2C(=O)c3c(O)c(=O)c(C(=O)NCc4ccc(F)cc4)cn3CC12 (racemic) | 4.3 | 16.3 | 4.7 | 20000 | 3.8 |  |  |  |  |  |  |  |  |
| CC(C)N1CCCN2C(=O)c3c(O)c(=O)c(C(=O)NCc4ccc(F)cc4)cn3CC21 (racemic) | 4.3 | 32.3 | 9.1 | 7200 | 7.5 |  |  |  |  |  |  |  |  |
